According to paper PMC2094070 (Nucleic Acids Research, 2007):

Assays:
[1] = test system: wild-type M. smegmatis 70S ribosomes; experiment: Cell-free luciferase translation assay, wild-type ribosomes; format: biochemical; settings: read-out: IC50, inhibition of luciferase synthesis; Mycobacterium smegmatis wild-type ribosomes; coupled transcription–translation, 37°C, 60 min
[2] = test system: cytosolic ribosomes in rabbit reticulocyte lysate; experiment: Rabbit reticulocyte translation assay; format: biochemical; settings: read-out: IC50, inhibition of luciferase synthesis, luciferase mRNA, 30°C, 90 min
Method in brief: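 Rabbit reticulocyte lysate supplied cytosolic ribosomes to translate firefly luciferase control mRNA (500 ng), with amino acids (100 μM each) and RNasin. Aminoglycosides were added as serial dilutions, then incubated at 30°C for 90 min. Luciferase substrate was added and luminescent activity read. IC50 and the 100% value came from best-fit nonlinear regression.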

[3] = test system: M. smegmatis mutants carrying human–bacterial hybrid ribosomes (Homo sapiens helix 44 decoding site); experiment: MIC broth microdilution, cells with human-bacterial hybrid ribosomes; format: cell-based, Mycobacterium smegmatis; settings: for Relative resistance (ratio of mutant to wild-type MIC): human hybrids versus wild-type M. smegmatis; for MIC: M. smegmatis cells with Homo sapiens hybrid ribosomes, 37°C, 72 h
[4] = test system: M. smegmatis Leishmania hybrids (Leishmania/Trypanosoma decoding site); experiment: MIC broth microdilution, cells with Leishmania/Trypanosoma hybrid ribosomes; format: cell-based, Mycobacterium smegmatis; settings: for Relative resistance (ratio of mutant to wild-type MIC): Leishmania hybrids versus wild-type M. smegmatis; for MIC: M. smegmatis cells with Leishmania/Trypanosoma hybrid ribosomes, 37°C, 72 h
[5] = test system: Mycobacterium smegmatis wild-type; experiment: MIC broth microdilution, wild-type strain; format: cell-based; settings: 37°C, 72 h
[6] = test system: Mycobacterium smegmatis hybrids with a Blastocrithidia decoding region; experiment: MIC broth microdilution, cells with Blastocrithidia hybrid ribosomes; format: cell-based; settings: M. smegmatis cells with Blastocrithidia hybrid ribosomes; 37°C, 72 h

Compound | IC50 [1] [nM] | IC50 [2] [nM] | Relative resistance (ratio of mutant to wild-type MIC) [3] | Relative resistance (ratio of mutant to wild-type MIC) [4] | MIC [5] [µg/mL] | MIC [3] [µg/mL] | MIC [6] [µg/mL] | MIC [4] [µg/mL]
CN[C@@H]1[C@@H](O)[C@@H](O[C@@H]2[C@@H](O)[C@H](O[C@H]3O[C@H]([C@@H](C)O)[C@@H](O)[C@H](O)[C@H]3N)[C@@H](N)C[C@H]2N)OC[C@]1(C)O [Geneticin, geneticin (G418)] | 30 | 200 |  |  |  |  |  | 
CNC(C)C1CCC(N)C(OC2C(N)CC(N)C(OC3OCC(C)(O)C(NC)C3O)C2O)O1 (stereo not shown) [Gentamicin, gentamicin] |  |  | ≥ 1024 | ≥ 1024 |  |  |  | 
CCN[C@@H]1C[C@H](N)[C@@H](O[C@H]2OC(CN)=CC[C@H]2N)[C@H](O)[C@H]1O[C@H]1OC[C@](C)(O)[C@H](NC)[C@H]1O [Netilmicin, netilmicin] | 50 | 58000 | ≥ 1024 | ≥ 1024 |  |  |  | 
NC[C@@H]1O[C@H](O[C@H]2[C@@H](O)[C@H](O[C@@H]3[C@@H](O)[C@H](N)C[C@H](N)[C@H]3O[C@H]3O[C@H](CO)[C@@H](O)[C@H](O)[C@H]3N)O[C@@H]2CO)[C@H](N)[C@@H](O)[C@@H]1O [Paromomycin, paromomycin] | 30 | 9200 | ≥ 1024 |  |  |  |  | 
NC[C@H]1O[C@H](O[C@H]2[C@H](O)[C@@H](O[C@H]3O[C@H](CO)[C@@H](O)[C@H](N)[C@H]3O)[C@H](N)C[C@@H]2N)[C@H](N)C[C@@H]1O [Tobramycin, tobramycin] | 20 | 38000 | ≥ 1024 | ≥ 1024 |  |  |  | 
kanamycin A | 50 | 67000 | ≥ 1024 | ≥ 1024 | 1 | >1024 | 1 | >1024
neomycin | 40 | 18000 | ≥ 1024 | ≥ 1024 | 0.5 | >1024 | 1 | >1024
